HSP90 refold inh – inhibitors of HSP90 luciferase refolding in rabbit reticulocyte lysate | luciferase refolding luminescence, 3 h | inhibition, % at 5.6 µM | 0.91% of 290,000 active;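 active means inhibition above the screen-wide mean plus 3 SD, computed separately per campaign, cut at about 16% in these data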;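 further: inhibitors lower the luminescence because luciferase stays unfolded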
HSF1 inh – HSF1 inhibition | NIH3T3-HGL HSE-luciferase, MG132-induced, luminescence 8 h; active compounds read low | activity change, negative = inhibition, % at 7.5 µM (by protocol) | 0.77% of 300,000 active | AID 2098;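 active means more than half of replicate wells show activity change below -50%, luminescence cut by over half; inconclusive means some wells, but at most half, below -50%; inactive means no replicate well below -50%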;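 further: luciferase reports HSF-1 transcriptional activity via heat shock element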
HKDC1 inhibitor – HKDC1 (human) hexokinase inhibition; AID 493160; recombinant HKDC1, G6PDH/diaphorase resazurin coupled fluorescence; inhibition, % at 20 µM; 0.16% of 340,000 active;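 active means inhibition above about 35% when tested at 20 µM, limit read from the data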
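Test system: recombinant HKDC1 (HK5) hexokinase enzyme, produced in-house; Amount: enzyme 5 µg/mL final; Buffer or medium: Tris pH 8.0 buffer with MgCl2, Tween-20, BSA, BME; Reagent: glucose and ATP substrates; Doses: 20 µM test compound, 1% DMSO; Incubation: 90 min reaction incubation at room temperature, dark; Detection: resorufin fluorescence at 613 nm.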
Hsp70 activator – switches on Hsp70 transcription | HeLa Hsp70 promoter luciferase reporter, luminescence; scaled: vehicle 0, proteasome-inhibitor control 100% | activation, % at 10 µM | 0.04% of 200,000 active;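 active means activation above the mean across all tested compounds plus 3 SD, cutoff set per campaign, cut at about 5.5% in these data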
HSF-1 act – increases HSF-1 driven luciferase reporter signal. NIH3T3-HGL HSF-1 luciferase reporter, MG132, 8 h; 100% = twice DMSO control signal. activation, % at 9 µM. 1.7% of 300,000 active;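 active means mean replicate activation of at least 50% with a set share of replicates each reaching 50%; inconclusive means only one of those two conditions met; inactive means mean below 50% and too few replicates reaching it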
Tb hexokinase – blocks Trypanosoma brucei hexokinase 1 activity; recombinant TbHK1, G6PDH-coupled NADH A340; inhibition, % at 10 µM; 0.11% of 220,000 active; AID 1430;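 active means inhibition of 50% or more in the single-dose primary screen; inactive means inhibition below 50%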
HSP90 inh confirm – confirmation of HSP90 inhibitors | inhibition, % at 5.9 µM | 64% of 2,300 active | rabbit reticulocyte lysate, luciferase refolding luminescence, 3 h | shares compounds with HSP90 refold inh; in the data active means inhibition above about 18%
FLuc counter – counter-screen for HSP90 inhibitors: inhibitors of firefly luciferase; shares compounds with HSP90 refold inh; purified native firefly luciferase, luminescence; inhibition, % at 5.9 µM; 48% of 2,300 active;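 active means inhibition above the mean inhibition of all tested sample wells plus 3 SD, cut at about 10% in these data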
Target sequence (P08659 whole entry, looked up): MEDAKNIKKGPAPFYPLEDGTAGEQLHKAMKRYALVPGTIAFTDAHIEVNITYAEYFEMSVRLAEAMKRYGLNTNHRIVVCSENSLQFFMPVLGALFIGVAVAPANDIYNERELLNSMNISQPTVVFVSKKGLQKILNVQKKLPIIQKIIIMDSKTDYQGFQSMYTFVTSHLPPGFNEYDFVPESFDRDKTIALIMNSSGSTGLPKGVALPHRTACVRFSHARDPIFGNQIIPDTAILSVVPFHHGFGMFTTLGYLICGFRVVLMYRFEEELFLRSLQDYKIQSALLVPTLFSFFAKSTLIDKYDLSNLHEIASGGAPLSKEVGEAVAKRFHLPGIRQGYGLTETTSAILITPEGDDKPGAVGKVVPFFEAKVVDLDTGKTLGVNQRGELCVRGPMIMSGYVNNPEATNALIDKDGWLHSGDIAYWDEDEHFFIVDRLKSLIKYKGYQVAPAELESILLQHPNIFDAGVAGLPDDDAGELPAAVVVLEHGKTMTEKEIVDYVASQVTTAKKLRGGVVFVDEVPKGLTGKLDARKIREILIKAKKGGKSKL
Hits are given with their value; 0 = inactive; ? = inconclusive; - = no result shown. Hits are enriched below; roughly 3.1% of the tested compounds scored in any of these assays.

SMILES	HSP90 refold inh	HSF1 inh	HKDC1 inhibitor	Hsp70 activator	HSF-1 act	Tb hexokinase	HSP90 inh confirm	FLuc counter
CC(C)C(O)(CC#CCN1CCCC1)c1ccccc1 (configuration not stated)	58.8	0	0	0	0	0	0	0
Cc1nc2c(-c3ccc(Cl)cc3)cnn2c(N)c1-c1ccc(F)cc1	69	-74	0	-	0	-	67	68
O=C(O)c1ccc(N/N=C/C2=C(N3CCOCC3)C(=C\c3ccccc3)/CC2)cc1	17.6	-60.0	0	-	0	0	0	0
CC(=O)c1ccc(N=Nc2c(C)[nH]n(-c3ccccc3)c2=O)cc1	35.4	0	0	-	0	-	59.5	0
CCCOC1CCCN(C(=O)CCc2nnc(-c3ccc4c(c3)OCO4)o2)C1 (configuration not stated)	0	0	0	-	0	-	-	-
C#CCOCCOCCOCCNc1nc(N2CCN(C(=O)[C@H](CCC(=O)O)n3cc([C@@H](N)[C@H](C)CC)nn3)CC2)nc(N2CCN(C(=O)[C@H](CCCCN)n3cc([C@@H](N)CC(N)=O)nn3)CC2)n1	-	-	0	-	-	-	-	-
Cn1cc(CN2CCCC(C(=O)Nc3cccc(-c4cc5ccccc5[nH]4)c3)C2)cn1 (configuration not stated)	23	0	0	-	0	-	0	0
c1ccc2c(Cn3ccnc3)cccc2c1	0	0	0	-	0	-	-	-
CC(C)(C)c1cc(NC(=O)c2cccs2)no1	20.7	0	0	-	0	-	35.7	13.2
Cc1ccn2cc(-c3cnoc3C)nc2c1	0	0	0	0	0	0	-	-
CCC(C(=O)Nc1ccc([N+](=O)[O-])cn1)c1ccccc1 (configuration not stated)	0	0	0	-	0	-	-	-
CCOC(=O)/C=C(\C)Sc1cc(=O)oc2ccccc12	0	0	0	0	0	0	-	-
Cc1ccccc1-c1nc2sc3c(c2c(=O)n1N)CCCC3	37.6	-60.2	0	0	0	0	36.6	37.0
Cc1cc(S(=O)(=O)Nc2ccc(C(=O)NCCCN3CCOCC3)cc2)ccc1F	-	0	0	-	0	-	-	-
O=C(COC(=O)c1cccc2c1C(=O)c1ccccc1C2=O)NC1CCCCC1	0	0	0	0	0	0	-	-
COC(=O)c1ccc(-n2c(C)cc(-c3csc(NC(=O)c4ccc(S(=O)(=O)N(C)C)cc4)n3)c2C)cc1	25.4	0	0	0	0	0	24.4	0
CNC(=O)Nc1cccc(-c2cc(-c3c(Cl)cccc3Cl)no2)c1	0	0	0	-	0	0	-	-
CC(C)Cc1cc(C(=O)Nc2cccc(O)c2)no1	38.5	0	0	-	0	0	71.1	64.6
COc1ccc2cnn(CCOc3ccccc3)c(=O)c2c1OC	21	0	0	0	0	0	32	20
CC(=O)c1c(C)[nH]c(C(=O)OCCOc2ccccc2)c1C	34	0	0	0	0	0	55	57
Cc1cccn2cc(-c3ccc(Cl)cc3)nc12	0	0	0	0	0	0	-	-
COc1cccc(OC)c1C(=O)N1CCNCC1	0	0	0	-	0	-	-	-
Cc1cc(C)n(CCCNC(=O)C(C)(C)Oc2ccc(Cl)cc2)n1	-	-	0	-	-	-	-	-
O=c1oc(Nc2ccc(F)cc2)nc2ccccc12	18.2	0	0	0	0	0	0	0
Cc1[nH]n(-c2ccccc2)c(=O)c1N=Nc1ccc(C(=O)O)cc1	36.0	0	0	-	0	-	33.9	0
SMILES	HSP90 refold inh	HSF1 inh	HKDC1 inhibitor	Hsp70 activator	HSF-1 act	Tb hexokinase	HSP90 inh confirm	FLuc counter
COc1ccc(C(=O)Nn2c(SCC(=O)c3ccccc3)nc3ccccc3c2=O)cc1	48.1	-59.5	0	0	0	0	53.4	48.4
CCc1nnc(N/N=C/c2ccccc2F)n1N	80	0	0	0	59	0	0	0
COc1ccc(S(=O)(=O)N2CCc3ccccc32)cc1C(=O)N1CCOCC1	-	0	0	-	0	-	-	-
Clc1ccc2nc(CSCc3ccccc3)cn2c1	0	0	0	0	0	0	-	-
CCc1sc(C(=O)Nc2ncccc2O)cc1C	22	0	0	-	0	-	52	42
Cc1noc(C(=O)Nc2ccc(Cl)cc2)c1Cl	25	0	-	-	0	-	0	0
C[C@]12CC[C@@H]3c4ccc(O)cc4CC[C@H]3[C@@H]1CC[C@@H]2O	0	0	0	0	0	0	-	-
C/C(=N\NC(=O)c1ccccc1O)c1cccs1	23.4	0	0	0	0	0	40.3	44.3
Cc1ccc(OCC(O)CN2CCN(c3ccccc3)CC2)cc1 (configuration not stated)	0	0	0	0	0	0	-	-
COCC(C)n1c(C)cc(C(=O)COC(=O)c2n[nH]c3ccccc23)c1C (configuration not stated)	47.4	-53.2	0	0	0	0	47.6	45.4
Cc1cc(/C=c2/sc3nc4ccccc4n3c2=O)c(C)n1-c1ccccn1	60	-91	0	0	0	0	90	81
Nc1nnn(-c2ccccc2)c1-c1ccccc1	-	0	0	-	0	-	-	-
CCOc1ccc(NC(=O)N2CCC(c3nc4ccccc4o3)CC2)cc1	0	0	0	0	0	0	-	-
CC(COc1ccccc1Cc1ccccc1)N1CCCCC1 (configuration not stated)	-	0	-	-	0	-	-	-
Cc1csc(NC(=O)c2cn3ccccc3n2)n1	54	0	0	0	0	0	70	62
Cc1ccccc1NC(=O)N1CCCC(c2nc(-c3ccc(C(C)C)cc3)no2)C1 (configuration not stated)	69.9	0	0	0	0	0	0	0
CC1CCCCC12NC(=O)N(CC(=O)c1ccc(Cl)s1)C2=O (configuration not stated)	0	0	0	-	0	-	-	-
COc1ccccc1-c1nc(-c2ccccn2)no1	46.7	0	0	0	0	0	78.0	65.1
COc1ccc2nc(SC(C)C(=O)NCC(=O)Nc3ccc(F)c(F)c3F)[nH]c2c1 (configuration not stated)	-	-	0	-	-	-	-	-
Brc1ccc(N=Nc2ccc3ccccc3n2)cc1	61	0	0	-	-	0	95	86
O=c1c(C=NCc2cccnc2)c(C(F)(F)F)[nH]n1-c1nc2ccccc2s1	42	0	0	0	0	0	35	11
Nc1sc2c(c1C(=O)c1ccccc1)CCCC2	31.0	0	0	0	0	0	0	0
CCOC(=O)NC1Cc2ccccc2C1Sc1ccccn1 (configuration not stated)	44	0	0	-	0	-	0	0
COc1cccc2[nH]c3c(N4CCC(C)CC4)ncnc3c12	0	0	0	0	0	0	-	-
Cc1ccc(OCc2cc(C(=O)NC3CCc4ccccc43)no2)cn1 (configuration not stated)	0	0	0	-	0	-	-	-
Cc1ccc(C)c(Cn2nnc3c(=O)[nH]c(C4CCN(S(=O)(=O)c5ccc(S(=O)(=O)N(C)C)cc5)CC4)nc32)c1	22.1	0	0	-	0	-	19.3	0

Screening data from PubChem.
